In data set [1] the test system is BV-2. Kind of data set: Anti-neuroinflammatory activity in […] assessed as reduction in LPS-induced NO production at 10 uM preincubated for 4 hrs followed by LPS stimulation for 24 hrs by Griess assay relative to control. Particulars: for inhibition at 10 µM: Mus musculus. Format: functional. In a few lines: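 Mouse microglial BV-2 cells in DMEM with 10% FBS. Pretreated at 10 µM for 4 h, then LPS 500 ng/mL for 24 h. Nitrite in supernatant measured with Griess reagent at 540 nm. Means ± S.E.M., n=3.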
For orientation: Griess reagent forms a coloured azo dye with nitrite.

For data set [2], the target named is Nitric oxide synthase, inducible (Mus musculus) (UniProt P29477). Description: Inhibition of LPS-induced iNOS in mouse BV2 cells after 4 hrs by DAF-FMDA dye-based fluorescence assay.
Chain of Nitric oxide synthase, inducible (Mus musculus) (P29477 whole entry, looked up): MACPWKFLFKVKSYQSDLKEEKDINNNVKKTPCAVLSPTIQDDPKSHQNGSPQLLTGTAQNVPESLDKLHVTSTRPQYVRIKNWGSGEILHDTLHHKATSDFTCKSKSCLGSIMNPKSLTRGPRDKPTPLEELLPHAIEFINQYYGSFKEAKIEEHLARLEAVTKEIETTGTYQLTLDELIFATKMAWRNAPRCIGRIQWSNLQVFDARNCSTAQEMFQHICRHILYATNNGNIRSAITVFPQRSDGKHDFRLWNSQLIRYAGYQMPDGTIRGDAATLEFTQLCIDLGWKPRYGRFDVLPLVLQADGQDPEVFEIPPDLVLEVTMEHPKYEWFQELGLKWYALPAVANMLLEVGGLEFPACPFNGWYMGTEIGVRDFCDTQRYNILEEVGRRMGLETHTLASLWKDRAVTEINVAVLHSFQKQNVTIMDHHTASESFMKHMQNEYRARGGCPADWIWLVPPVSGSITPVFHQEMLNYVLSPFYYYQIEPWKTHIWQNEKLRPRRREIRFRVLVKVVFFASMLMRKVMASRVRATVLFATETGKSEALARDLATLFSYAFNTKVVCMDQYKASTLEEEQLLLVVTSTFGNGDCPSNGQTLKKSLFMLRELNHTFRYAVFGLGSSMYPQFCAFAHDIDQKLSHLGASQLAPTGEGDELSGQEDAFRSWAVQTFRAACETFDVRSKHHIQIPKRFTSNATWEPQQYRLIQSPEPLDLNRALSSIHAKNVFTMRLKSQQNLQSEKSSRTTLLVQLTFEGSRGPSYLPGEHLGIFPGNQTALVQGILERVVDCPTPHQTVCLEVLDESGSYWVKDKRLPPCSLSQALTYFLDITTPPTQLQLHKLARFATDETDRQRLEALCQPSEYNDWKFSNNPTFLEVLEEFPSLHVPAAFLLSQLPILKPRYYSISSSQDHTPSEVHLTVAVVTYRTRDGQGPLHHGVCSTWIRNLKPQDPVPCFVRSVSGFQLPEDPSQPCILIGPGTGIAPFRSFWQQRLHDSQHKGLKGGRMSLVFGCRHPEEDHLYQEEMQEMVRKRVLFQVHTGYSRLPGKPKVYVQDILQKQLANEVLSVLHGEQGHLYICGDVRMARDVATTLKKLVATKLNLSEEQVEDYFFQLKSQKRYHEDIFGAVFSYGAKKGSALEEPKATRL
The test system of data set [3] is BV-2. Kind of data set: Anti-neuroinflammatory activity in […] assessed as reduction in LPS-induced NO production preincubated for 4 hrs followed by LPS stimulation for 24 hrs by Griess assay. Format: functional, cell-based. Conditions: Mus musculus. In a few lines:
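BV-2 cells pretreated 4 h over 0.78-100 µM (twofold series), then LPS 500 ng/mL for 24 h. Supernatant mixed 1:1 with Griess reagent, A540, against NaNO2 standard curve. IC50 by curve fitting; mean ± S.E.M. of three experiments.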

Data set [4] is described as follows: Cytotoxicity against […] assessed as reduction in cell viability after 24 hrs by MTT assay. Format: cell-based, BV-2. Conditions: BV2 cells. In a few lines:
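BV-2 cells at 5 × 10^3/well, grown 12 h, then exposed to 1-100 µM for 24 h. MTT at 0.5 mg/mL final for 4 h at 37 ℃. Formazan dissolved in DMSO and read at 490 nm. CC50 as mean ± S.E.M. of three experiments.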

Data set [5] has as its system BV-2. Kind of data set: Anti-neuroinflammatory activity in […] assessed as reduction in LPS-induced TNF-alpha expression preincubated for 2 hrs followed by LPS stimulation for 24 hrs by Western blot analysis. Format: functional, cell-based. In outline: (§1)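 BV-2 cells at 5 × 10^5/well, pretreated at 1, 10 or 20 µM, then LPS 500 ng/mL. Lysed in RIPA with protease/phosphatase inhibitors. 30 µg protein blotted with primary antibodies 1:1000 and HRP secondary 1:5000, ECL detection. β-actin as loading control. Expressed as fold of control; at least three independent experiments, each in duplicate.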

Data set [6] has as its system Mus musculus. Kind of data set: Anti-neuroinflammatory activity in MPTP-induced C57BL/6 mouse assessed as increase in tyrosine hydroxylase positive cells in substantia nigra at 10 to 20 mg/kg, po pre-treated daily for 7 days followed by 4 times MPTP addition at 2 hrs intervals and measured after 4 to 72 hrs post MPTP injection by DAB staining based immunohistochemistry method. Format: functional, organism-based.

The subject of data set [7] is Mus musculus. Description: Anti-neuroinflammatory activity in MPTP-induced C57BL/6 mouse assessed as increase in tyrosine hydroxylase positive cells in striatum at 10 to 20 mg/kg, po pre-treated daily for 7 days followed by 4 times MPTP addition at 2 hrs intervals and measured after 4 to 72 hrs post MPTP injection by DAB staining based immunohistochemistry method. Format: functional, organism-based.

For data set [8], the system named is Mus musculus. Kind of data set: Anti-neuroinflammatory activity in MPTP-induced C57BL/6 mouse assessed as alleviation of functional behaviour impairment at 10 mg/kg, po pre-treated daily for 7 days followed by 4 times MPTP addition at 2 hrs intervals and measured after 4 to 72 hrs post MPTP injection by rota rod test. Format: organism-based. In outline: (§2)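 Male C57BL/6 mice, 7-8 weeks, 20-22 g, 8 per group. Pretrained 3 days on rota-rod, up to 25 rpm, to stay on 180 s. Dosed i.g. at 10 or 20 mg/kg daily for 7 days in 0.5% methylcellulose with 1% Tween 80, vehicle for controls. Then 4 i.p. MPTP injections (20 mg/kg) at 2-h intervals. Tested at 4, 24, 48 and 72 h; mean of three runs.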

Data set [9] relates to Mus musculus. Kind of data set: Anti-neuroinflammatory activity in MPTP-induced C57BL/6 mouse assessed as alleviation of functional behaviour impairment at 20 mg/kg, po pre-treated daily for 7 days followed by 4 times MPTP addition at 2 hrs intervals and measured after 4 to 72 hrs post MPTP injection by rota rod test. Format: organism-based. In outline: as §2
Background: In the rotarod test animals must keep their balance on a rotating rod.

Data set [10] deals with Transcription factor p65 (Mus musculus) (UniProt Q04207). Kind of data set: Inhibition of LPS-induced nuclear translocation of NF-kappaB-p65 in mouse BV2 cells at 1 to 20 uM preincubated for 2 hrs followed by LPS stimulation for 2 hrs by Western blot analysis. On the technique in general: A western blot detects proteins with antibodies after separation by electrophoresis.
Chain of Transcription factor p65 (Mus musculus) (Q04207 whole entry, looked up): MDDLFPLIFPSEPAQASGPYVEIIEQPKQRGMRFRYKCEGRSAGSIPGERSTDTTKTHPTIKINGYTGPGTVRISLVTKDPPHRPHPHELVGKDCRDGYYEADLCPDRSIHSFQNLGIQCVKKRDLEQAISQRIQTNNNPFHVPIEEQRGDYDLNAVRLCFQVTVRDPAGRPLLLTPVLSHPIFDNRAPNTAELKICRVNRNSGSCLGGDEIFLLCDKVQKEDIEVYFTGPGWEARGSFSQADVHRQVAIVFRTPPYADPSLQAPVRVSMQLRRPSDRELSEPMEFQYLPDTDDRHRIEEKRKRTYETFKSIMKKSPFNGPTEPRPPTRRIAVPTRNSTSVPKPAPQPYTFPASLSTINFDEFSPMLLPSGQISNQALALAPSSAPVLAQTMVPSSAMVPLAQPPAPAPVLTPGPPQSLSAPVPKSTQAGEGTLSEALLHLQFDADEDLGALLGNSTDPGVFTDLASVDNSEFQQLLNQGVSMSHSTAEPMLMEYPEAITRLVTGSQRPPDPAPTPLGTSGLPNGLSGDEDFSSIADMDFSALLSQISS
The test system of data set [11] is Mus musculus. Description: Anti-neuroinflammatory activity in MPTP-induced C57BL/6 mouse assessed as reduction in astroglial activation by measuring increase in glial fibrillary acidic protein expression in striatum at 10 to 20 mg/kg, po pre-treated daily for 7 days followed by 4 times MPTP addition at 2 hrs intervals and measured after 4 to 72 hrs post MPTP injection by DAB staining based immunohistochemistry method. Format: functional, organism-based.

Data set [12] concerns BV-2. Kind of data set: Anti-neuroinflammatory activity in […] assessed as reduction in LPS-induced IL-1beta expression preincubated for 2 hrs followed by LPS stimulation for 24 hrs by Western blot analysis. Format: functional, cell-based. In outline:
as §1

The subject of data set [13] is BV-2. Description: Anti-neuroinflammatory activity in […] assessed as reduction in LPS-induced COX-2 expression preincubated for 2 hrs followed by LPS stimulation for 24 hrs by Western blot analysis. Format: functional, cell-based. In outline:
as §1

The test system of data set [14] is BV-2. Kind of data set: Anti-neuroinflammatory activity in […] assessed as reduction in LPS-induced iNOS expression preincubated for 2 hrs followed by LPS stimulation for 24 hrs by Western blot analysis. Format: functional, cell-based. In a few lines: as §1
Data set [15] deals with Mus musculus. Description: Anti-neuroinflammatory activity in MPTP-induced C57BL/6 mouse assessed as reduction in astroglial activation by measuring increase in glial fibrillary acidic protein expression in substantia nigra at 10 to 20 mg/kg, po pre-treated daily for 7 days followed by 4 times MPTP addition at 2 hrs intervals and measured after 4 to 72 hrs post MPTP injection by DAB staining based immunohistochemistry method. Format: functional, organism-based.

The source made the active and inactive calls. The calls are words filed in the database; no cut-off is given here. A value given as a limit tells only on which side of the number the result lay.

For orientation: inhibition means the share of the control response that was lost under treatment. Take `O=C(O)C[C@H](NC(=O)/C=C/c1cccc(O)c1)C(=O)O`: the inhibition entry with BV-2 [1] is “Active”.
As for `COC(=O)CC[C@H](NC(=O)/C=C/c1cccc(O)c1)C(=O)OC`, the inhibition entry in the data set on BV-2 [1] was “Active”.
A word on the IC50: it is the concentration that gives 50% inhibition. The term CC50 denotes the concentration that lowers cell viability or growth by half. For the compound `O=C(/C=C/c1cccc(O)c1)N[C@@H](Cc1ccccc1)C(=O)O`, the IC50 in data set [2] came out at 29.2 µM; in the data set with BV-2 [3] it was 15.3 µM. The inhibition at 10 µM in the data set with BV-2 [1] is over 50%. The CC50 at 24 h in [4] is over 100 µM.
For `COc1cc(/C=C/C(=O)N[C@@H](Cc2ccc(O)cc2)C(=O)O)ccc1O`, the Activity result in the data set on BV-2 [5], with BV-2 [12], with BV-2 [13] and in the data set with BV-2 [14] was “Dose-dependent effect” throughout. The result in the data set with Mus musculus [6], in the data set on Mus musculus [7], with Mus musculus [8], in the data set with Mus musculus [9], with Mus musculus [11] and in the data set with Mus musculus [15] was Active. Besides, the IC50 amounted to 1.01 µM in data set [2] and 2.67 µM in the data set with BV-2 [3]. The inhibition at 10 µM in the data set on BV-2 [1] was over 50%. For the same compound, the inhibition result in data set [10] is “Active”. Besides, the CC50 at 24 h in [4] is over 100 µM.
With `COc1cc(/C=C/C(=O)N[C@@H](CCC(=O)O)C(=O)O)ccc1O`, the inhibition result in the data set on BV-2 [1] is “Active”.
Turning to `COc1cc(/C=C/C(=O)N[C@@H](Cc2ccccc2)C(=O)O)ccc1O`, the results for the IC50 (in data set [2]; in the data set with BV-2 [3]) were 2.98 µM and 4.41 µM, respectively. Moreover, the inhibition at 10 µM with BV-2 [1] is over 50%. Also, the CC50 at 24 h in data set [4] was over 100 µM.
Take `COC(=O)[C@H](Cc1ccccc1)NC(=O)/C=C/c1ccc(O)cc1`: in the data set with BV-2 [1], the inhibition entry was “Active”.
The same measure, in the same setting: in the case of `COC(=O)[C@H](Cc1ccccc1)NC(=O)/C=C/c1ccccc1` it was “Active”; in that of `COC(=O)CC[C@H](NC(=O)/C=C/c1ccc(O)c(OC)c1)C(=O)OC`, “Active”; in that of `COC(=O)[C@H](Cc1ccc(O)cc1)NC(=O)/C=C/c1ccc(O)c(OC)c1`, “Active”.
Still for that read-out and setting: in the case of `COC(=O)[C@H](Cc1ccccc1)NC(=O)/C=C/c1cccc(O)c1` it was “Active”.
Still for that read-out and setting: the entry for `O=C(O)C[C@H](NC(=O)/C=C/c1ccc(O)cc1)C(=O)O` is “Active”; for `COC(=O)[C@H](Cc1ccc(O)cc1)NC(=O)/C=C/c1ccccc1` it is “Active”.
In the case of `O=C(/C=C/c1ccc(O)cc1)N[C@@H](Cc1ccc(O)cc1)C(=O)O`, the IC50 amounted to 2.1 µM in [2] and 3.4 µM in the data set with BV-2 [3]. For the same compound, in the data set on BV-2 [1], the inhibition at 10 µM was over 50%. The CC50 at 24 h in data set [4] was over 100 µM.
As for `COC(=O)C[C@H](NC(=O)/C=C/c1cccc(O)c1)C(=O)OC`, in the data set with BV-2 [1], the inhibition entry was “Active”.
The same measure, in the same setting: the entry for `COC(=O)[C@H](Cc1ccc(O)cc1)NC(=O)/C=C/c1ccc(O)cc1` is “Active”.
For `O=C(O)CC[C@H](NC(=O)/C=C/c1ccccc1)C(=O)O`, the inhibition result in the data set on BV-2 [1] is “Active”.
In the case of `O=C(/C=C/c1ccc(O)cc1)N[C@@H](Cc1ccccc1)C(=O)O`, the IC50 in [2] came out at 8.45 µM; in the data set with BV-2 [3] it was 10.4 µM. In the data set on BV-2 [1], the inhibition at 10 µM was over 50%. In data set [4], the CC50 at 24 h is over 100 µM.
As for `COC(=O)C[C@H](NC(=O)/C=C/c1ccc(O)cc1)C(=O)OC`, the inhibition result in the data set with BV-2 [1] is “Active”.
For the compound `O=C(/C=C/c1ccccc1)N[C@@H](Cc1ccc(O)cc1)C(=O)O`, the inhibition result in the data set on BV-2 [1] was “Active”.
Take `O=C(/C=C/c1ccccc1)N[C@@H](Cc1ccccc1)C(=O)O`: the results for the IC50 (in [2]; in the data set with BV-2 [3]) were 18.9 µM and 26.4 µM, respectively. In the data set on BV-2 [1], the inhibition at 10 µM was over 50%. For the same compound, in [4], the CC50 at 24 h is over 100 µM.
As to `O=C(O)CC[C@H](NC(=O)/C=C/c1cccc(O)c1)C(=O)O`, the inhibition entry in the data set with BV-2 [1] was “Active”.
Same read-out and setting: in the case of `COC(=O)[C@H](Cc1ccc(O)cc1)NC(=O)/C=C/c1cccc(O)c1` it was “Active”; in that of `COC(=O)CC[C@H](NC(=O)/C=C/c1ccccc1)C(=O)OC`, “Active”; in that of `O=C(/C=C/c1cccc(O)c1)N[C@@H](Cc1ccc(O)cc1)C(=O)O`, “Active”.
Same read-out and setting: the entry for `COC(=O)[C@H](Cc1ccccc1)NC(=O)/C=C/c1ccc(O)c(OC)c1` is “Active”.

Source of the values: ChEMBL document CHEMBL4229389, “Synthesis and biological evaluation of clovamide analogues as potent anti-neuroinflammatory agents in vitro and in vivo” (Eur J Med Chem, 2018).
